For 23 compounds, activation results are on record in PubChem BioAssay AID743238 (Broad Institute, 2013).

About 200 (0.056%) of roughly 360,000 compounds were called active. The sample as a whole holds a higher share of actives than the screen did. A number with no mark means an inactive call.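 How the source made its calls: active means mean normalized replicate activation at least 10% and every replicate at or above 10%; inconclusive means only one of the two criteria met; inactive means mean below 10% and not all replicates reach 10%.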

The nature of this assay: Xi reactivation inducers in mouse fibroblasts – imaging, XiGFP fibroblasts, GFP high-content imaging, set 2, primary screen (AID 743238).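 Further: 0% = median of on-plate neutral control wells and 100% = ellipticine 6 µM median.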 Conditions: % GFP-positive cells imaging, 3 d, at 7.58 µM, active compounds read high, cells co-treated with 5-aza-dC sensitizer, scaled so ellipticine positive control = 100%. In a few lines: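 System: SV40-immortalized XiGFP fibroblast cells, line 68-5-11 / Incubation: 3-day compound exposure, then 15 min fixation at room temperature / Compound: single concentration per compound, delivered by pin transfer / Buffer or medium: DMEM plus 5-aza-dC sensitizer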
With `CCCC(=O)Nc1ccc2c(c1)OC[C@H](C)N(CCc1ccccc1)C[C@H](C)[C@@H](OC)CN(C)C2=O`, the activation is -0.359%.

On to `O=C(C[C@H]1C=C[C@@H](NC(=O)CC2CC2)[C@H](CO)O1)NCc1ccc(-c2ccccc2)cc1`, for which the activation was 0.158%.

In the case of `C[C@@H]1CCCCO[C@@H](CN(C)S(=O)(=O)c2cn(C)cn2)[C@@H](C)CN([C@@H](C)CO)C(=O)c2cc(NC(=O)NC3CCCCC3)ccc2O1`, the activation is 0.153%.

As for `CO[C@H]1CN(C)C(=O)c2cc(NS(C)(=O)=O)ccc2OC[C@@H](C)N(C)C[C@@H]1C`, the activation was -0.465%.

For the compound `C[C@@H]1CCCCO[C@@H](CN(C)S(=O)(=O)c2cn(C)cn2)[C@@H](C)CN([C@@H](C)CO)C(=O)c2cc(NC(=O)Nc3ccc(C(F)(F)F)cc3)ccc2O1`, the activation was -0.98%.

As to `OC[C@H]1[C@@H](c2ccc(C#Cc3ccccc3F)cc2)[C@H]2CN(CC3CCOCC3)CCCCN21`, the activation was -0.0285%.

Consider `O=C(NC1CCCC1)N1CC(=O)N2[C@H](C1)[C@H](c1ccc(/C=C/c3ccccc3)cc1)[C@@H]2CO`, for which the activation is 0.335%.

Consider `C[C@H]1CN([C@@H](C)CO)C(=O)c2cc(-c3ccccc3)cnc2O[C@H]1CN(C)C(=O)C1CCOCC1`, for which the activation is -0.251%.

With `CO[C@@H]1CN(C)C(=O)c2cc(NC(=O)c3cccc(F)c3)ccc2OC[C@H](C)N(C)C[C@@H]1C`, the activation is -0.118%.

`O=C(C[C@@H]1CC[C@@H](NC(=O)c2ccc3c(c2)OCO3)[C@H](CO)O1)NCc1ccc(F)cc1`: the activation was 0.149%.

`COc1ccc(S(=O)(=O)Nc2ccc3c(c2)C(=O)N([C@@H](C)CO)C[C@H](C)[C@@H](CN(C)C(=O)c2ccccc2)OCCCC[C@H](C)O3)cc1`: the activation is 0.072%.

For the compound `CC(=O)N1[C@@H]2c3ccc(-c4ccccc4)c(=O)n3C[C@@H]2[C@@H](CO)[C@@H]1C(=O)NCc1ccccc1F`, the activation was 0.21%.

In the case of `C[C@H]1CN([C@@H](C)CO)C(=O)c2cccc(NC(=O)CCCCCC(=O)Nc3ccccc3N)c2O[C@@H]1CN(C)C(=O)NC1CCCCC1`, the activation was -1.38%.

As for `CNc1ccc([N+](=O)[O-])cc1C(=O)O`, the activation is 34.2% (active).

`C/C=C/c1ccc([C@H]2[C@@H](CO)N(C(=O)CC)[C@H]2CN(C)C(=O)C2CC2)cc1`: the activation is 0.008%.

In the case of `CCNC(=O)C[C@@H]1C=C[C@@H](NC(=O)C2CCOCC2)[C@@H](CO)O1`, the activation is 0.276%.

`CC(C)C#Cc1cnc2c(c1)C(=O)N([C@@H](C)CO)C[C@@H](C)[C@H](CN(C)C(=O)CCN1CCCCC1)O2`: the activation was 0.409%.

Consider `Cc1ccc(S(=O)(=O)N(C)C[C@@H]2Oc3c(NC(=O)Nc4c(C)noc4C)cccc3C(=O)N([C@@H](C)CO)C[C@@H]2C)cc1`, for which the activation was -0.145%.

Consider `O=C(c1ccc(F)cc1)N1CC(=O)N2[C@@H](CO)[C@H](c3ccc(C4=CCCC4)cc3)[C@@H]2C1`, for which the activation was 0.604%.

In the case of `CCOC(=O)c1sc2nc(CSc3ccccc3)[nH]c(=O)c2c1C`, the activation was 21.4% (active).

With `CCS(=O)(=O)N1CC2(CN(C(=O)c3ccc(F)cc3)[C@@H](CO)c3c2c2ccc(OC)cc2n3C)C1`, the activation is 0.267%.

On to `CCCC(=O)N1CCC2(CC1)CN[C@H](CO)c1[nH]c3cc(OC)ccc3c12`, for which the activation is -0.018%.

In the case of `CCCC#Cc1ccc([C@H]2[C@H]3CN(C(=O)c4cccnc4)CC(=O)N3[C@H]2CO)cc1`, the activation is -0.0225%.
